Seven molecules from ChEMBL document CHEMBL2331396, “Exploration of 1-(3-chloro-4-(4-oxo-4H-chromen-2-yl)phenyl)-3-phenylurea derivatives as selective dual inhibitors of Raf1 and JNK1 kinases for anti-tumor treatment” (Bioorg Med Chem, 2013) can be followed below.

Series [1] has as its system HepG2. As to the kind of experiment: Antiproliferative activity against human HepG2 cells assessed as growth inhibition measured after 48 hrs by MTT assay. To be noted: HepG2, 48 h. Type of series: functional, cell-based. Summed up:
(§1)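 Compounds dissolved in DMSO and diluted in medium to final 0.5–50 µM (final DMSO <1%). Cells were grown in DMEM with 10% FBS, penicillin and streptomycin at 37 °C, 5% CO₂. They were seeded at 5 × 10⁵ cells/mL, incubated 24 h, then treated in triplicate per concentration for 48 h. MTT was added for 4 h, formazan dissolved in DMSO, absorbance read at 495 nm, and IC50 derived.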
(Tetrazolium dyes change colour on reduction, which living cells bring about.)

The nature of series [2]: Cytotoxicity against human QSG7701 cells assessed as inhibition rate at 50 uM measured after 48 hrs by MTT assay. Type of series: cell-based. The conditions noted are these: read-out: INH. Summed up:
(§2)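 Normal liver cells were grown in DMEM with 10% FBS plus penicillin/streptomycin at 37 °C, 5% CO₂. They were seeded at 5 × 10⁵ cells/mL and incubated 24 h. Compounds from DMSO stock were added at final 50 or 100 µM (DMSO <1%), in triplicate, for 48 h. MTT was added for 4 h, formazan dissolved in DMSO, A495 read, and inhibition rate calculated.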

Series [3] deals with HCT-116. The experiment in a line: Antiproliferative activity against human HCT116 cells assessed as growth inhibition measured after 48 hrs by MTT assay. Type of series: functional, cell-based. The conditions noted are these: HCT-116, 48 h. In outline: as §1
Series [4] is described as follows: Cytotoxicity against human HL7702 cells assessed as inhibition rate at 50 uM measured after 48 hrs by MTT assay. Type of series: cell-based, L02. To be noted: read-out: INH. Summed up:
as §2

Series [5] concerns A549. As to the kind of experiment: Antiproliferative activity against human A549 cells assessed as growth inhibition measured after 48 hrs by MTT assay. Type of series: functional, cell-based. To be noted: A549, 48 h. In outline:
as §1

The nature of series [6]: Cytotoxicity against human HL7702 cells assessed as inhibition rate at 100 uM measured after 48 hrs by MTT assay. Type of series: cell-based, L02. To be noted: read-out: INH. In outline:
as §2

Series [7] can be described thus: Cytotoxicity against human QSG7701 cells assessed as inhibition rate at 100 uM measured after 48 hrs by MTT assay. Type of series: cell-based. The conditions noted are these: read-out: INH. In outline: as §2
Series [8] addresses Mitogen-activated protein kinase 3 (Homo sapiens) (UniProt P27361). The experiment in a line: Inhibition of ERK1 (unknown origin) at 50 uM. In outline:
(§3)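 Luminescent Kinase-Glo Plus assay. Enzyme, substrate, ATP and compound were mixed in pH 7.4 buffer containing 25 mM HEPES and 10 mM MgCl2, then incubated at 30 °C for 1 h. An equal volume of Kinase-Glo Plus reagent stopped the reaction before luminescence was read. Signal tracks remaining ATP and runs inversely to kinase activity; results are given as percent inhibition.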

Series [9] deals with HepG2. The experiment in a line: Cell cycle arrest in human HepG2 cells assessed as cells at G0/G1 phase at 10 uM measured after 24 hrs by flow cytometric analysis. Type of series: functional. A general note: In flow cytometry, cells or beads pass a laser one at a time.
The subject of series [10] is HepG2. The experiment in a line: Induction of human HepG2 cells assessed as early apoptotic cells at 10 uM measured after 36 hrs by Annexin VFITC/PI assay. Type of series: functional.
Series [11] relates to HepG2. The experiment in a line: Induction of human HepG2 cells assessed as late apoptotic cells at 10 uM measured after 24 hrs by Annexin VFITC/PI assay. The class given is functional.
The subject of series [12] is HepG2. The experiment in a line: Cell cycle arrest in human HepG2 cells assessed as cells at S phase at 10 uM measured after 48 hrs by flow cytometric analysis. Type of series: functional.
For series [13], the target named is RAF proto-oncogene serine/threonine-protein kinase (Homo sapiens) (UniProt P04049). As to the kind of experiment: Inhibition of Raf1 in human HepG2 cells assessed as ERK1/2 phosphorylation at 10 uM measured after 2 hrs by Western blot analysis. The class given is cell-based. The conditions noted are these: in the assay text read “4 hrs” for “2 hrs”. In outline:
(§4)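 Cells were lysed on ice for 50 min in HEPES pH 7.9/KCl/EDTA/NP-40 buffer with Na₃VO₄, NaF and protease inhibitors. Protein was quantified by Coomassie, run on 15% SDS-PAGE and transferred to PVDF. Membranes were blocked in 5% milk for 2 h and probed with total/phospho ERK1/2 or c-Jun antibodies for 2 h at room temperature. Detection was by HRP secondary antibody and chemiluminescence.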
A general note: Immunoblotting shows a protein as a band on a membrane.

In series [14] the test system is HepG2. The experiment in a line: Induction of human HepG2 cells assessed as late apoptotic cells at 10 uM measured after 12 hrs by Annexin VFITC/PI assay. Type of series: functional.
Series [15] concerns HepG2. As to the kind of experiment: Cell cycle arrest in human HepG2 cells assessed as cells at G0/G1 phase at 10 uM measured after 48 hrs by flow cytometric analysis. Type of series: functional.
Series [16] deals with Mitogen-activated protein kinase 8 (Homo sapiens) (UniProt P45983). The experiment in a line: Inhibition of JNK1 (unknown origin) at 50 uM. Summed up: as §3
The target is the same in series [17]. The experiment in a line: Inhibition of JNK1 in human HepG2 cells assessed as c-Jun phosphorylation at 10 uM measured after 2 hrs by Western blot analysis. Type of series: cell-based. Summed up: as §4
Series [18] deals with HepG2. As to the kind of experiment: Cell cycle arrest in human HepG2 cells assessed as cells at S phase at 10 uM measured after 12 hrs by flow cytometric analysis. The class given is functional.
Series [19] deals with HepG2. As to the kind of experiment: Cell cycle arrest in human HepG2 cells assessed as cells at G0/G1 phase at 10 uM measured after 12 hrs by flow cytometric analysis. Type of series: functional.
Series [20] concerns HepG2. The experiment in a line: Cell cycle arrest in human HepG2 cells assessed as cells at S phase at 10 uM measured after 24 hrs by flow cytometric analysis. The class given is functional.
Series [21] concerns HepG2. As to the kind of experiment: Induction of human HepG2 cells assessed as early apoptotic cells at 10 uM measured after 48 hrs by Annexin VFITC/PI assay. Type of series: functional.
In series [22] the test system is HepG2. As to the kind of experiment: Cell cycle arrest in human HepG2 cells assessed as cells at G2+M phase at 10 uM measured after 48 hrs by flow cytometric analysis. Type of series: functional.
In series [23] the test system is HepG2. As to the kind of experiment: Induction of human HepG2 cells assessed as late apoptotic cells at 10 uM measured after 48 hrs by Annexin VFITC/PI assay. The class given is functional.
The subject of series [24] is HepG2. As to the kind of experiment: Cell cycle arrest in human HepG2 cells assessed as cells at G2+M phase at 10 uM measured after 24 hrs by flow cytometric analysis. Type of series: functional.
In series [25] the target is RAF proto-oncogene serine/threonine-protein kinase (Homo sapiens) (UniProt P04049). The experiment in a line: Inhibition of Raf1 (unknown origin) at 50 uM. In outline:
(§5)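 Kinase-Glo Plus luminescent assay. Enzyme, substrate, ATP and compound were mixed in 25 mM HEPES pH 7.4 with 10 mM MgCl₂ and incubated 1 h at 30 °C. The reaction was stopped with an equal volume of Kinase-Glo Plus reagent. Luminescence reflects remaining ATP, inversely related to kinase activity, and is reported as percent inhibition at a single concentration.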

In series [26] the test system is HepG2. The experiment in a line: Induction of human HepG2 cells assessed as late apoptotic cells at 10 uM measured after 36 hrs by Annexin VFITC/PI assay. The class given is functional.
Series [27] deals with HepG2. The experiment in a line: Cell cycle arrest in human HepG2 cells assessed as cells at S phase at 10 uM measured after 36 hrs by flow cytometric analysis. The class given is functional.
Series [28] has as its system HepG2. As to the kind of experiment: Induction of human HepG2 cells assessed as early apoptotic cells at 10 uM measured after 24 hrs by Annexin VFITC/PI assay. Type of series: functional.
Series [29] has as its target Mitogen-activated protein kinase 8 (Homo sapiens) (UniProt P45983). The experiment in a line: Inhibition of JNK1 in human HepG2 cells assessed as inhibition of methyl methane sulfonate-induced c-Jun phosphorylation at 100 uM measured after 2 hrs by Western blot analysis. The class given is cell-based. In outline: as §4
Series [30] deals with HepG2. The experiment in a line: Cell cycle arrest in human HepG2 cells assessed as cells at G0/G1 phase at 10 uM measured after 36 hrs by flow cytometric analysis. Type of series: functional.
Series [31] addresses Mitogen-activated protein kinase 1 (Homo sapiens) (UniProt P28482). To be noted: at 50 µM.
Series [32] has as its system HepG2. As to the kind of experiment: Induction of human HepG2 cells assessed as early apoptotic cells at 10 uM measured after 12 hrs by Annexin VFITC/PI assay. The class given is functional.
Series [33] concerns HepG2. The experiment in a line: Cell cycle arrest in human HepG2 cells assessed as cells at G2+M phase at 10 uM measured after 12 hrs by flow cytometric analysis. The class given is functional.
The subject of series [34] is HepG2. The experiment in a line: Cell cycle arrest in human HepG2 cells assessed as cells at G2+M phase at 10 uM measured after 36 hrs by flow cytometric analysis. Type of series: functional.
The target of series [35] is Mitogen-activated protein kinase 14 (Homo sapiens) (UniProt Q16539). The experiment in a line: Inhibition of p38-alpha (unknown origin) at 50 uM. Summed up:
as §5

Each structure is given as a SMILES string. The source made the active and inactive calls. The calls are words filed in the database; no cut-off is given here.

In general, IC50 refers to the concentration needed to halve the response being measured. The inhibition is how much of the control response was suppressed.

Sequence of Mitogen-activated protein kinase 8 (Homo sapiens) (P45983 whole entry): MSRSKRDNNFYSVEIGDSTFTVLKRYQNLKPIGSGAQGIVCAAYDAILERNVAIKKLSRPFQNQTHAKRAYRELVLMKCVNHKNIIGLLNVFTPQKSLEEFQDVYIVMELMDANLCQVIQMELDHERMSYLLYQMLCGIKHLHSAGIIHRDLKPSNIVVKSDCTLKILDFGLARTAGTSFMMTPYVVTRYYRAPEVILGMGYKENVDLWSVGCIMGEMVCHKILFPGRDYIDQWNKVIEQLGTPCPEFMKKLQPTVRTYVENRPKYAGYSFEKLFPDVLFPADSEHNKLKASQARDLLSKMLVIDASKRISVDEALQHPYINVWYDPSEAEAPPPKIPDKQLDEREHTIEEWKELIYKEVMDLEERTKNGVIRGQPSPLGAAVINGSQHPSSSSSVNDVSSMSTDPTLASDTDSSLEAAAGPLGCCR
Sequence of RAF proto-oncogene serine/threonine-protein kinase (Homo sapiens) (P04049 whole entry): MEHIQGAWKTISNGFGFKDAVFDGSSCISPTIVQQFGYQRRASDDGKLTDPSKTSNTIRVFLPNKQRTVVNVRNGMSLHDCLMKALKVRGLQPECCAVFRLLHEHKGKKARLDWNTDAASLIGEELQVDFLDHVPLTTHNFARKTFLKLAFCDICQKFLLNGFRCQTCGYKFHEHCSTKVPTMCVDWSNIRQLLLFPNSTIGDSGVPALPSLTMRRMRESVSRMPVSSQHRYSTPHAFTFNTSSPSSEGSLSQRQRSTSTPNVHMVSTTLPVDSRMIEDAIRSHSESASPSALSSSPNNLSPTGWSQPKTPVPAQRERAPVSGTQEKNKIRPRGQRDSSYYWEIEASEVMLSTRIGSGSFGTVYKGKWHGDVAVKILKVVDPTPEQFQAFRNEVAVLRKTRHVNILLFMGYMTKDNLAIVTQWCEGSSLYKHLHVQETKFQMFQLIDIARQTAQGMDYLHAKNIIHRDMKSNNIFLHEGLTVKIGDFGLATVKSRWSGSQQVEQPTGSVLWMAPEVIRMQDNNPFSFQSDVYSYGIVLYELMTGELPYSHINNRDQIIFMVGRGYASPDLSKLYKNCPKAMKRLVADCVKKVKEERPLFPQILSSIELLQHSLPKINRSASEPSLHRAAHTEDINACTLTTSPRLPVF
Sequence of Mitogen-activated protein kinase 3 (Homo sapiens) (P27361 whole entry): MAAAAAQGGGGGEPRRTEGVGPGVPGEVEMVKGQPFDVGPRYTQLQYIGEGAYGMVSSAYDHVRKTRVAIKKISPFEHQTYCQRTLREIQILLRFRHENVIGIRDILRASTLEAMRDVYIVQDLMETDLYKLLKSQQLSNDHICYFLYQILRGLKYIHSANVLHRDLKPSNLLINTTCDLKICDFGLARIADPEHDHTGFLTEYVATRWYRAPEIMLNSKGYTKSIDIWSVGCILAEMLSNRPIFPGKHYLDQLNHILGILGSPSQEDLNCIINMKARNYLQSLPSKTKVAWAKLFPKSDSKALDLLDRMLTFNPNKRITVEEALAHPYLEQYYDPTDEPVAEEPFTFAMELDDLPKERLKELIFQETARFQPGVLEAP
Sequence of Mitogen-activated protein kinase 1 (Homo sapiens) (P28482 whole entry): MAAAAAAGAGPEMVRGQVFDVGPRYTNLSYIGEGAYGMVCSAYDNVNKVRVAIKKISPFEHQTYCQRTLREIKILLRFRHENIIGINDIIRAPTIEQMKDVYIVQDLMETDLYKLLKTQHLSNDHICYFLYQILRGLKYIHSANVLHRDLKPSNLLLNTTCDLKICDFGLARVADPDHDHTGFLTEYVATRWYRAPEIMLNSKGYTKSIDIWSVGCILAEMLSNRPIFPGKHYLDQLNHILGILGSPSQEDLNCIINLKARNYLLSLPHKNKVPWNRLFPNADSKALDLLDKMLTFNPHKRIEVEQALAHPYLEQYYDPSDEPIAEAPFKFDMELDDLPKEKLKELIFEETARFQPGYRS
Sequence of Mitogen-activated protein kinase 14 (Homo sapiens) (Q16539 whole entry): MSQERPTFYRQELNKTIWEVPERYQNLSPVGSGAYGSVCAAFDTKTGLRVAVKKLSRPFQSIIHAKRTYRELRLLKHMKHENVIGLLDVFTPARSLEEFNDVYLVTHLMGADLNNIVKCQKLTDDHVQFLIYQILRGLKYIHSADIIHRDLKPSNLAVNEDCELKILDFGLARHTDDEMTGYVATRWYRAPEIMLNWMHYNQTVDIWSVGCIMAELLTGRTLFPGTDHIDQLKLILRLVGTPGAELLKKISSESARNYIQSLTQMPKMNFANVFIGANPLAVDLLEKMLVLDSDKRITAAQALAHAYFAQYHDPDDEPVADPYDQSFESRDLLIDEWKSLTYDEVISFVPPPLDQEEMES

With `O=C(Nc1cccc(Cl)c1)Nc1ccc(-c2cc(=O)c3ccccc3o2)c(Cl)c1`, the values for the IC50 in [1], in [3] and in series [5] were 9.7 µM, 25.4 µM and 14 µM, respectively. Moreover, the cytotoxicity at 48 h, 50 µM amounted to 48.9% in series [2] and 26.8% in [4]. Moreover, the figures for the cytotoxicity at 48 h, 100 µM in series [6] and in series [7] were 47.1% and 62.4%, respectively.

For `O=C(Nc1cccc(Cl)c1)Nc1ccc(-c2cc(=O)c3cc(F)ccc3o2)c(Cl)c1`, the IC50 is 31.7 µM in [1], 24.2 µM in series [3] and over 50 µM in [5]. The cytotoxicity at 48 h, 50 µM in series [2] was found to be 26.8%; in series [4], 20.1%. The cytotoxicity at 48 h, 100 µM in series [6] stood at 54.2%; in series [7], 57.7%.

For `CCc1ccc2oc(-c3ccc(NC(=O)Nc4ccc(Cl)cc4)cc3Cl)cc(=O)c2c1`, the inhibition result in series [8], in [17] and in [31] was “inactive” in each case. For the same molecule, the Activity in [9] stood at 62.29%; in series [10], 0.46%; in series [11], 1.2%; in series [12], 20.57%; in series [14] it was 1.22%; in series [15], 52.83%. Besides, the Activity is listed as 19.92% in series [18]; 69.43% in series [19]; 21.77% in series [20]; 0.55% in series [21]; 13.43% in series [22]; 1.28% in series [23]. Moreover, the Activity came out at 9.38% in series [24]; 1.37% in series [26]; 24.69% in series [27]; 0.44% in series [28]; 52.83% in series [30]; 0.27% in series [32]. The figures for the Activity in series [33] and in series [34] were 8.81% and 9.14%, respectively. In addition, the concentration for half-maximal inhibition (IC50) in series [1] was 8.3 µM; in series [3], 28.7 µM; in [5] it was over 50 µM. For the same molecule, the cytotoxicity at 48 h, 50 µM in series [2] was determined as 23.7%; in series [4] it was 18.7%. The inhibition entry in series [13] and in [29] was “Active” in each case. In addition, the figures for the inhibition in [16], in series [25] and in series [35] were 67.4%, 65.6% and 13.5%, respectively. Further, the cytotoxicity at 48 h, 100 µM in [6] came to 28.3%; in series [7], 31.8%.

For the molecule `CCc1ccc2oc(-c3ccc(NC(=O)Cc4cccc(F)c4)cc3Cl)cc(=O)c2c1`, the IC50 was 19.8 µM in series [1], over 50 µM in [3] and over 50 µM in series [5]. The figures for the cytotoxicity at 48 h, 50 µM in series [2] and in [4] were 22.4% and 20.4%, respectively. For the same molecule, the cytotoxicity at 48 h, 100 µM in [6] was 44.6%; in [7] it was 27.4%.

As for `CN[C@@H]1C[C@H]2O[C@@](C)([C@@H]1OC)n1c3ccccc3c3c4c(c5c6ccccc6n2c5c31)C(=O)NC4`, the inhibition was determined as 99.4% in series [8] and 96% in series [16].

For the molecule `CCc1ccc2oc(-c3ccc(NC(=O)Nc4cccc(Cl)c4)cc3Cl)cc(=O)c2c1`, the IC50 is 30.7 µM in series [1], 27.9 µM in series [3] and over 50 µM in series [5]. Also, the cytotoxicity at 48 h, 50 µM in series [2] was 12.6%; in series [4], 9.4%. In addition, the cytotoxicity at 48 h, 100 µM in series [6] came to 37.2%; in series [7] it was 18%.

Regarding `O=C(Nc1cccc(Cl)c1)Nc1ccc(-c2cc(=O)c3ccc(O)cc3o2)c(Cl)c1`, the IC50 in series [1] came out at 12.2 µM; in [3], 25.9 µM; in series [5], 16.8 µM. The cytotoxicity at 48 h, 50 µM was determined as 34.6% in series [2] and 80.2% in [4]. In addition, the cytotoxicity at 48 h, 100 µM is 83.8% in [6] and 43.2% in series [7].
